The molecules below were run against T1, UniProt E1BM68. Conditions: stereoisomer not certain.
T1 sequence (whole entry): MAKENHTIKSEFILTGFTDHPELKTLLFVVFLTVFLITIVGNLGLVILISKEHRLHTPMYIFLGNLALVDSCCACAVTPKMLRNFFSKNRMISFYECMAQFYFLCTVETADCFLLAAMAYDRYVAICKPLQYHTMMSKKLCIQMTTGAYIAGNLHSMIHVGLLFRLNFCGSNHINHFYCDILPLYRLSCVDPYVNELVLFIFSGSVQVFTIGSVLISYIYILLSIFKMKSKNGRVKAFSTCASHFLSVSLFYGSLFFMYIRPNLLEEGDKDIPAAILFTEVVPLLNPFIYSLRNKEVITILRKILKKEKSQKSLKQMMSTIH
How it was run: (§1)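 Each receptor–molecule pair is labelled responsive or non-responsive (inactive) according to whether the original authors judged the measured signal statistically different from baseline. The data were taken from the main text and supplementary material of published papers and checked for typos and inconsistencies. Assay methods differed by source, with transient luciferase assays in mammalian cell lines being common.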
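Also: active if original authors judged signal statistically different from baseline.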

Row | SMILES | odorant receptor agonist call
1 | CC(=O)c1nccnc1C | active
2 | CC1CCc2nccnc21 (stereo unspecified) | active
3 | Cc1cnc(C)c(C)n1 | active
4 | Cc1nccnc1C | active
5 | C=Cc1cnccn1 | active
6 | CCc1nccnc1C(C)=O | active
7 | CCc1cnc(C)c(C)n1 | inactive
8 | COC1=C(C)OC(C)C1=O (stereo unspecified) | inactive
9 | Cc1cnc(C)cn1 | active
10 | CCc1nccnc1C | active
11 | CC(=O)c1cnccn1 | active
12 | Cc1cncc(C)n1 | active
13 | Cc1cnccn1 | active
14 | COc1nccnc1CC(C)C | active

What follows are molecules tested against T2, UniProt E9Q9Z6. Conditions: stereoisomer not certain.
T2 sequence (whole entry): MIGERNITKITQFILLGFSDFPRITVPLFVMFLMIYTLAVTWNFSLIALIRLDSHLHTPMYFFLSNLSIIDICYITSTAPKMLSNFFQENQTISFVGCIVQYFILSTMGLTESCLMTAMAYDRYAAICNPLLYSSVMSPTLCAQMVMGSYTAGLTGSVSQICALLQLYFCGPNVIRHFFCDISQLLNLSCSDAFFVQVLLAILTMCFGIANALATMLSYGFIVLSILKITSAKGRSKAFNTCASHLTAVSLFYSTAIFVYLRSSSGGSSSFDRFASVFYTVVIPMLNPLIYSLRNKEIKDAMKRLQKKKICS
How it was run: as §1

Row | SMILES | odorant receptor agonist call
15 | O=C1CCCC=CCCCCCCCCCC1 | active
16 | CC(=O)c1c(C)c([N+](=O)[O-])c(C(C)(C)C)c([N+](=O)[O-])c1C | active
17 | O=C1CCCCCCCCCC1 | inactive
18 | O=C1CCCCCCC=CCCCCCCC1 | active
19 | CC1CC=CCCCCCCCCC(=O)C1 (stereo unspecified) | active
20 | CC1CCCCCCCCCCCCC(=O)C1 (stereo unspecified) | active
21 | CCC(=O)OCC(C)(C)OC(C)C1CCCC(C)(C)C1 (stereo unspecified) | inactive
22 | CCCCCCCC(=O)CCCCCCC | inactive
23 | CC1CCCCCCCCCCCC(=O)C1 (stereo unspecified) | active
24 | O=C1CCCCCC=CCCCCCCCCO1 | inactive
25 | OC1CCCCCCCCCCCCCC1 | active
26 | CC1C(C)(C)C2=C(C(=O)CCC2)C1(C)C (stereo unspecified) | inactive
27 | C1CCCCCCCCCCCCCC1 | inactive
28 | O=C1CCCCCCCCCCCCCC1 | active
29 | O=C1C=CCCCCCCCCCCCCO1 | active
30 | CCCCCCCCCCCCCC(C)=O | active
31 | O=C1CCCCCCCCC1 | inactive

— the M2OR odorant receptor database
